Laboratory results from ChEMBL document CHEMBL4513216, “Probing the Open Global Health Chemical Diversity Library for Multistage-Active Starting Points for Next-Generation Antimalarials” (ACS Infect Dis, 2020).

Test: Toxicity liver stage against HepG2, at 10uM
Type: cell-based
Set-up: test concentration 10 uM, cell line HepG2-A16-CD81EGFP
Conditions: human, HepG2-A16-CD81EGFP cells; read-out: INHIBITION
Outline: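 Uninfected HepG2-A16-CD81EGFP cells, 3 × 10^3 per well, 1536-well, plated on prespotted compound at 10 μM final, parasite-free screening media added to match infected plates; puromycin 10 μM positive, DMSO 0.5% negative; run in parallel with 48 h PbLuc assay at 37 °C, 5% CO2; viability by CellTiter-Glo luminescence, normalized to controls.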

SMILES | cytotoxicity at 10 µM
O=C(NCc1ccc(Cl)cc1)[C@@H]1Cc2[nH]cnc2CN1CC1CC1 | 3.67%
Cn1nc(-c2cccs2)cc1[C@H]1CN2CC[C@H]1C[C@@H]2CNS(C)(=O)=O | -1.39%
Cc1cccc(CN2C[C@@H]3CN(C(=O)c4cnccn4)C[C@@H]3C2=O)c1 | 2.43%
CC(C)NC(=O)C1CN(C(=O)CCc2ccccc2)CC12CCOCC2 (configuration not stated) | -3%
CCOc1ccc(NC(=O)Cn2cc(I)cn2)cc1 | 9.84%
Cc1ccsc1C(=O)N1CC(C(=O)NCC2CC2)C2(CCOCC2)C1 (configuration not stated) | 0.955%
CCN(CC)C(=O)c1ccn(COc2c(Cl)cccc2Cl)n1 | 11.6%
Cc1nn(C)c(C)c1CN1CCN(CC2(O)CCCN(C)C2)CC1 (configuration not stated) | 9.07%
COCCCNC(=O)CCn1ncc2c(Cl)cccc21 | 7.72%
CCn1nc(C)cc1NC(=O)CCn1nc(C)c2ccccc21 | 4.98%
CCN(CC)C(=O)c1cc(C2(C)CCN(C(C)=O)CC2)nc(C)n1 | 5.27%
CN1CCc2nc3cc(C(=O)NCc4cccs4)ccc3c(=O)n2CC1 | 0.207%
Cc1cc2nccc(C3CCN(C(=O)c4ccccc4F)CC3)n2n1 | 1.16%
Cc1ncsc1CN1CCOC(C)(C(=O)N(C)C)C1 (configuration not stated) | 12.1%
CCS(=O)(=O)N1CCC(n2nc(-c3cc(C)oc3C)ccc2=O)CC1 | 8.82%
COc1cccc(-c2nccc(C3CCCN3C)n2)c1 (configuration not stated) | 9.27%
Cc1cc(C)n(CCNC(=O)c2cc(C3CC3)n[nH]2)n1 | 7.39%
CC(C)C1=NOC2(CCN(C(=O)C3CCCC3)CC2)C1 | 6.69%
OC1(CNc2ccccc2)CCNCC1 | -1.9%
O=C(C(c1ccccc1)S(=O)(=O)c1ccccc1)N1CCCCC1 (configuration not stated) | -6.01%
NC(=O)CC1CCN(S(=O)(=O)c2cnn(-c3ccccc3)c2)CC1 | 12%
CS(=O)(=O)CCCN1CCN(C(C#N)c2ccccc2)CC1 (configuration not stated) | -3.14%
CN(Cc1ccccn1)C(=O)CNC(=O)N1CCc2ccccc2C1 | 2.8%

SMILES | cytotoxicity at 10 µM
COc1ccc(CN(C)C(=O)CN2CC(n3cccn3)C2)cc1F | -0.717%
Cc1cccnc1NC(=O)c1ccc(F)c(S(=O)(=O)NC2CC2)c1 | 1.77%
CC(C)COc1cncc(N(C)C2CCN(c3ncccn3)CC2)n1 | 0.583%
Cc1cc(C2CCCN(C(=O)COc3ccccc3F)C2)n[nH]1 (configuration not stated) | 7.45%
CCn1cnnc1CNC(=O)N(C)Cc1ccc(Cl)cc1Cl | -17.7%
COC(=O)N1CCCC(NC(=O)NCc2nc(C)cs2)C1 (configuration not stated) | 7.25%
Cc1cccnc1CNc1ccc(C(=O)N2CCc3ccccc32)cn1 | -0.608%
Cc1nnc(SCc2cccc(F)c2)n1CC(N)=O | -6.58%
COc1ccc(CCNC(=O)C(C)Nc2cccc(C)c2C)cc1 (configuration not stated) | -5.91%
Cc1cc(F)cc2c(N3CCC(S(N)(=O)=O)CC3)c(C#N)cnc12 | 0.79%
COCc1nccc(C2CCCN(Cc3cccc(F)c3)C2)n1 (configuration not stated) | 0.769%
CN1CCN(CC2CCN(C(=O)CCC3CCCCC3)CC2)CC1 | -3.68%
COCCNC(=O)c1ccoc1CN1c2ccccc2CC1C (configuration not stated) | 5.41%
Cc1cn(-c2ccccc2)nc1NS(=O)(=O)c1ccc(C(=O)O)cc1 | -5.51%
COc1c(C2CCCN2C(=O)c2cccn2C)c(C)nn1C (configuration not stated) | -1.88%
CCN1CCN(c2ccc(NC(C)c3nc(C(C)C)no3)c(C)c2)CC1 (configuration not stated) | -10%
Cc1nn(C)c(Cl)c1CNCCOc1ccc2c(c1)OCO2 | 1.52%
Cc1oc(CN(C)C(=O)c2ccc(Br)cc2)cc1C(=O)O | 5.5%
CC(SCc1ccc(Br)c2cccnc12)C(N)=O (configuration not stated) | 1.67%
CN(Cc1ncnn1C)C(=O)Nc1ccc(OC(F)F)cc1 | -0.778%
O=C(NCC1(c2ccc(F)cc2)CCC1)N1CCC2(C1)OCCO2 | 2.58%
Cc1cc(CNC2(c3ccccc3)CCCCC2)no1 | 2.94%
CCOc1ccc(NC(C)c2nnnn2-c2ccccc2)cc1CO (configuration not stated) | -5%

SMILES | cytotoxicity at 10 µM
Clc1cccc(CNc2cnn(CCN3CCCCC3)c2)c1 | 0.889%
Cc1nn(C)c2ncc(CN3CCN(Cc4ccco4)CC3)cc12 | 0.243%
Cc1cc(=O)n2nc(Oc3cc(Cl)cc(Cl)c3)sc2n1 | 16.8%
CC(CNC(=O)c1cnc[nH]1)Oc1ccc(Cl)cc1 (configuration not stated) | -7.09%
CC(C)(C)NC(=O)CNC(=O)CCc1ccccc1Br | 3.09%
CN(C)CC(=O)N1CCC2(CCN(Cc3ccccn3)C2=O)C1 (configuration not stated) | 1.23%
CC1(C)CC1(C(=O)N1CC(c2cccnc2)C1)c1ccc(F)cc1 (configuration not stated) | -9.41%
COc1ccc(-n2cccn2)c(CN2CCC(O)(CO)CC2)c1 | 3.4%
O=C1NCCCc2[nH]c(Cc3ccc(F)cc3)nc21 | -20.9%
CNc1nc(C(=O)N2CCCCC2c2ccc(CN(C)C)cc2)cs1 (configuration not stated) | -2.86%
CSCc1nc(CCNC(=O)C(N)c2c(C)n[nH]c2C)cs1 (configuration not stated) | -3.95%
CCC1(CO)CCCN(C(=O)c2cc(COc3cccc(F)c3)[nH]n2)C1 (configuration not stated) | 5.31%
Cc1nc[nH]c1CN1CCCC12CCN(c1ccccn1)CC2 | 4.55%
CC1(C)Cc2c(cnn2-c2ccccc2)C(NC2CCSCC2)C1 (configuration not stated) | -186%
CNc1ccc(Cl)cc1C(=O)N1CCC(Cn2cc(CN)nn2)CC1 | -2.37%
CN(C)CCn1ccnc1C1CCN(C(=O)CCc2cccnc2)CC1 | -2.21%
Cn1c(N2CCOCC2)nc2cc(C(=O)NCC(F)(F)F)ccc21 | 1.85%
CCCc1nnc(N2CCC(N3CCN(CCO)CC3)CC2)o1 | -4.95%
CCCc1noc(C2CC(=O)N(CCN(C)C)C2)n1 (configuration not stated) | 5.48%
COCCN1CC2(CCC1=O)CCN(Cc1cc(F)ccc1Cl)CC2 | 5.29%
O=C1NCC2(CCCN(C(=O)c3ccc4c(c3)CCO4)C2)O1 (configuration not stated) | 2.32%
CC(C)(O)c1cn(C2CCN(C(=O)CCC3CCCC3)CC2)nn1 | 1.2%
CC(C)CN1CC(c2nc(CCc3ccccc3)n[nH]2)CC1=O (configuration not stated) | 6.08%

SMILES | cytotoxicity at 10 µM
O=S1(=O)CCC(n2nc(COc3ccccc3)nc2-c2cnccn2)C1 (configuration not stated) | -4.64%
O=C(CCCn1cncn1)N1CCC2(CCCNC2=O)C1 (configuration not stated) | -3.89%
O=C1NCCCC12CCN(Cc1ccc(-c3ccccc3)s1)C2 (configuration not stated) | 16.9%
CCn1c(C2CCNCC2)nn(CCn2ccc(C)n2)c1=O | 2.6%
COC(=O)N1CCCCC1C(=O)N1CCC(c2ccncc2)CC1 (configuration not stated) | 11.7%
Cn1c(CN2CCCC2)nnc1C1CCCN(C(=O)CN2CCCC2)C1 (configuration not stated) | -1.9%
COc1ncccc1C(=O)N(C)Cc1nc(-c2ccccn2)no1 | 3.38%
CCS(=O)(=O)c1ncc(CN(C)Cc2ccccn2)n1CCOC | -13.3%
C[C@@H]1CN(C2(C(=O)N3CCOCC3)Cc3ccccc3C2)C[C@H](C)O1 | 1.12%
COc1cc2nc3n(c(=O)c2cc1OC)CCN(C(C)=O)CC3 | -2.65%
Cc1nn(C)c(Cl)c1C1CCCN1Cc1noc(C2CC2)n1 (configuration not stated) | -1.64%
OCCn1nccc1C1CCN(CCOc2ccccc2Cl)CC1 | -5.04%
O=c1[nH]c(CN2CCCC(Cn3cncn3)C2)nc2ccccc12 (configuration not stated) | -12.4%
CCn1ccnc1CN1CCN(C(C)C(=O)N2CCCC2)CC1 (configuration not stated) | -3.97%
COc1ccc(OC)c(CNC(=O)N2CCC(n3cncn3)CC2)c1 | 2.46%
CCNC(c1cccnc1)c1ccc(F)c(C)c1 (configuration not stated) | -1.77%
COc1ccc(-n2ccc(C(=O)N3CCN(C)CC3C)n2)cc1 (configuration not stated) | -11.2%
COc1ccc(CCC(=O)NC2CCC(O)CC2)cc1OC (configuration not stated) | -5.26%
Cc1nccn1-c1cc(CNC(=O)CCC2CCCO2)ccn1 (configuration not stated) | -3.09%
Cc1nn(C)c(Cl)c1C1CCCN1C(=O)c1cc[nH]n1 (configuration not stated) | -5.55%
CCN(CC1CCOC1)C(=O)Nc1ccc(-n2cncn2)nc1 (configuration not stated) | -6.92%
COc1cc(C)nc(N2CCN(C(=O)COCC(F)(F)F)CC2)n1 | -9.62%
Cc1cc(C)n(CC(=O)N2CCC(NS(C)(=O)=O)CC2)n1 | 3.18%

SMILES | cytotoxicity at 10 µM
COc1cc(CNC(=O)Nc2cc(C(F)(F)F)c[nH]c2=O)ccn1 | 1.53%
COc1cc(CNc2cnn(C)c2)cc2c1OCCO2 | -10.8%
Cc1cc(CN2CCN(C(=O)NC(C)c3cccnc3)CC2)on1 (configuration not stated) | -7.93%
Cc1cc(C)n(CC2CCCN2C(=O)CCc2cscn2)n1 (configuration not stated) | -10.4%
O=C1CC(N(C(=O)c2ccc3[nH]c4c(c3c2)CCCC4)C2CC2)C(=O)N1 (configuration not stated) | -3.79%
Cc1cc(C(=O)N2CCCC(c3noc(C)n3)C2)[nH]n1 (configuration not stated) | -6.67%
CCOc1cccc2c1OCC(C(=O)NS(=O)(=O)c1ccc(C)s1)=C2 | -9.02%
CCS(=O)(=O)CCN1CCC(N(C)Cc2noc(C(C)C)n2)C1 (configuration not stated) | -5.55%
CCC(O)CN1CCN(C(=O)c2sccc2OC)CC1 (configuration not stated) | -7.25%
Cc1n[nH]c(C2CN(C(=O)c3ccnc(C4CC4)n3)CCO2)n1 (configuration not stated) | 1.85%
Cc1nc(C)n(CC2CCCN(CCC(=O)N3CCCCC3)C2)n1 (configuration not stated) | 3.9%
Cn1cnnc1C1CCCN(C(=O)c2ccc3c(c2)OCCCO3)C1 (configuration not stated) | 3.66%
CC(C)(C)c1cn2nc(N3CCOC(Cn4cncn4)C3)sc2n1 (configuration not stated) | -2.63%
O=C1COC2(CCN(Cc3cccs3)CC2)CN1c1ccsc1 | -125%
CCS(=O)(=O)N[C@@H]1CN(Cc2cc(C)on2)C[C@@H]2CCCO[C@@H]21 | -6.01%
Cc1cnc(CN(C)C2CCN(CC(=O)Nc3nncs3)C2)o1 (configuration not stated) | 1.76%
COc1cccc(CNC(C)Cn2cccn2)c1OC (configuration not stated) | -4.84%
CN1CCc2ncc(CNC(=O)c3cccn3C)n2CC1 | 1.27%
CCn1nnc2c1C(COC)CN(Cc1ccsc1)C2 (configuration not stated) | 2.3%
O=C(NCC1CCC(c2ccnc3ncnn23)CC1)C1CC1 (configuration not stated) | 9.17%
